Lmaj promast – Leishmania major promastigote growth inhibition, primary screen; Leishmania major promastigotes, resazurin fluorescence viability; inhibition, % at 10 µM; hit rate 9% among 200,000; AID 1063, 2008;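 further: promastigotes grown with compound for 44 hours at 28 °C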
G6PDH counter – L. mesenteroides G6PDH inhibitors, counter-screen for G6PDH-coupled screening assays, biochemical, Leuconostoc mesenteroides enzyme | Purified L. mesenteroides G6PDH, diaphorase/resazurin coupled fluorescence, 45 min | hit rate 0.12% among 200,000 | inhibition, % at 5 µM | glucose-6-phosphate dehydrogenase [Leuconostoc mesenteroides]
Diaphorase act – compounds boosting diaphorase resazurin reduction – biochemical, uHTS, resorufin fluorescence, counter-screen for diaphorase-coupled primary assays, primary screen; Diaphorase/resazurin coupled assay, 16 min; stronger effect = higher value; 1 = vehicle wells, 0 = NADH-free wells; activation factor at 20 µM; hit rate 0.005% among 190,000; AID 1229, 2008;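 active means diaphorase activity raised at least twofold by the compound at 20 µM; inactive means activation factor below 2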
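Material: purified diaphorase enzyme from Clostridium kluyveri; Also added: 0.114 mM NADH and 0.1 mM resazurin, final amounts; Doses: single compound dose of 20 µM, 1% DMSO final; Times: 16 min enzyme reaction, ambient temperature; Detection: resorufin fluorescence, excitation 544 nm, emission 590 nm; Measure: increased resorufin signal from activators or reducing compounds.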
WT yeast gro inh – growth inhibition of WT strain, primary screen, mitochondrial fusion inhibitor project, WT and mutant strains, chemical genetic. mitochondrial fusion phenotypic screen. AID 1362, 2008. hit rate 2.1% among 190,000. inhibition, % at 10 µM; in the data active means inhibition above about 58%; tested in S. cerevisiae
Diaphorase inh – diaphorase inhibitors and chemical oxidizers, primary screen, counter-screen for diaphorase-coupled primary assays, biochemical, uHTS, resorufin fluorescence. diaphorase resazurin-to-resorufin fluorescence, NADH, 16 min; bacterial (C. kluyveri) enzyme, not human. inhibition, % at 20 µM. hit rate 0.69% among 190,000. AID 1217, 2008;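 active means primary screen inhibition at 20 µM above a set limit, cut at about 50% in these data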
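Detection: fluorescence of resorufin formed from resazurin, Ex 544/Em 590 nm; test system: Clostridium kluyveri diaphorase enzyme; amount: 0.14 U/mL diaphorase, enzyme working solution; times: 16-min room-temperature incubation before reading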
Numbers stand for hits. Compounds with a hit are over-represented: about 11% of the library has one in this group of screens. Unless noted, no stated cut-off is given here; in the data, active means inhibition above about 50%; inactive means the rest.

O=S(=O)(NC1CCCCC1Oc1ccccc1)c1ccc(Cl)cc1 (centres undefined) was read as Lmaj promast 75, G6PDH counter inactive, Diaphorase act inactive, WT yeast gro inh 61 and Diaphorase inh inactive.
Screening O=C(COC(=O)Cc1ccc(-c2ccccc2)cc1)NCc1ccccc1 returned Lmaj promast inactive, G6PDH counter inactive, Diaphorase act inactive, WT yeast gro inh inactive and Diaphorase inh inactive.
For Cc1ccccc1OCc1nnc(SCC(=O)Nc2c(C)n(C)n(-c3ccccc3)c2=O)n1-c1ccccc1 the results were Lmaj promast 59, G6PDH counter inactive, Diaphorase act inactive, WT yeast gro inh inactive and Diaphorase inh inactive.
`Cc1ccc(CN2CCN(Cc3ccc(O)cc3)CC2CCO)o1` (centres undefined) gave Lmaj promast inactive, G6PDH counter inactive, Diaphorase act inactive, WT yeast gro inh inactive and Diaphorase inh inactive.
`COC(=O)C1CC(=O)c2sccc2C1` (centres undefined) gave Lmaj promast inactive, G6PDH counter inactive, Diaphorase act inactive, WT yeast gro inh inactive and Diaphorase inh inactive.
`O=C(Cn1cnc2cc([N+](=O)[O-])ccc2c1=O)NC1CCS(=O)(=O)C1` (centres undefined) gave Lmaj promast inactive, G6PDH counter inactive, Diaphorase act inactive, WT yeast gro inh inactive and Diaphorase inh inactive.
Screening O=C(c1ccccc1C(=O)N(c1ccccc1)c1ccccc1)N1CCCCC1 returned Lmaj promast inactive, G6PDH counter inactive, Diaphorase act inactive, WT yeast gro inh inactive and Diaphorase inh inactive.
Screening CC(=C/c1ccccc1)/C=N/n1c(-c2ccncc2)n[nH]c1=S returned Lmaj promast inactive, G6PDH counter inactive, Diaphorase act inactive, WT yeast gro inh inactive and Diaphorase inh 66.
COCC1CCCN(Cc2cn(Cc3ccccc3)nc2-c2cc3ccccc3o2)C1 (centres undefined) was read as Lmaj promast 63.9, G6PDH counter inactive, Diaphorase act inactive, WT yeast gro inh inactive and Diaphorase inh inactive.
`CC(C)Oc1cccc(C(=O)NC(=S)Nc2cccc(NC(=O)c3ccccc3Cl)c2)c1` gave Lmaj promast 86, G6PDH counter inactive, Diaphorase act inactive, WT yeast gro inh inactive and Diaphorase inh inactive.
C/C(=N\NC(=O)CSCc1ccc([N+](=O)[O-])cc1)c1ccccc1O was read as Lmaj promast inactive, G6PDH counter inactive, Diaphorase act inactive, WT yeast gro inh inactive and Diaphorase inh inactive.
CCOC(=O)N1CCC(N2CCN(c3cc(C)ccc3C)CC2)CC1 was read as Lmaj promast 94.8, G6PDH counter inactive, Diaphorase act inactive, WT yeast gro inh inactive and Diaphorase inh inactive.
For COc1ccc(C(=O)C2CCCN(Cc3cccn3-c3cccnc3)C2)cc1OC (centres undefined) the results were Lmaj promast inactive, G6PDH counter inactive, Diaphorase act inactive, WT yeast gro inh inactive and Diaphorase inh inactive.
For CCOC(=O)C1(CCOc2ccccc2)CCN(Cc2cccc3nonc23)CC1 the results were Lmaj promast 87, G6PDH counter inactive, Diaphorase act inactive, WT yeast gro inh inactive and Diaphorase inh inactive.
Screening COc1ccc(CCN(C)Cc2ccc(OCc3ccccc3)c(OC)c2)cc1OC returned Lmaj promast 64.4, G6PDH counter inactive, Diaphorase act inactive, WT yeast gro inh inactive and Diaphorase inh inactive.
`O=S(=O)(c1ccc(Cl)cc1)N1CCC(N2CCCCCC2)CC1` gave Lmaj promast 96.9, G6PDH counter inactive, Diaphorase act inactive, WT yeast gro inh inactive and Diaphorase inh inactive.
For COc1ccc(-c2oc(NC(=O)CCl)c(C#N)c2-c2ccc(OC)cc2)cc1 the results were Lmaj promast 100, G6PDH counter inactive, Diaphorase act inactive, WT yeast gro inh inactive and Diaphorase inh inactive.
Screening Nc1[nH]n(-c2ccccc2)c(=O)c1N=Nc1ccc2c(c1)OCCO2 returned Lmaj promast inactive, G6PDH counter inactive, Diaphorase act inactive, WT yeast gro inh inactive and Diaphorase inh inactive.
O=C(O)c1csc(-n2nc(-c3ccccc3)cc2C(F)(F)F)n1 was read as Lmaj promast inactive, G6PDH counter inactive, Diaphorase act inactive, WT yeast gro inh inactive and Diaphorase inh inactive.
For CCCN(CCC)CC(O)CN(c1cc([N+](=O)[O-])ccc1OC)S(=O)(=O)c1ccccc1 (centres undefined) the results were Lmaj promast 63, G6PDH counter inactive, Diaphorase act inactive, WT yeast gro inh inactive and Diaphorase inh inactive.
Screening Fc1cccc(CN2CCN(C(=S)NCCc3ccccc3)CC2)c1 returned Lmaj promast inactive, G6PDH counter inactive, Diaphorase act inactive, WT yeast gro inh inactive and Diaphorase inh inactive.
